Test results: ChEMBL document CHEMBL5120760, “Terpenoids and Meroterpenoids from Cultures of Two Grass-Associated Species of Amylosporus (Basidiomycota)” (J Nat Prod, 2022)
In brackets after ≈: the same amount, converted by molar mass.

Key:
Staphylococcus aureus = test: Antibacterial activity against Staphylococcus aureus DSM 346 assessed as inhibition of bacterial growth incubated for overnight by serial dilution method; assay type: functional
Escherichia coli = test: Antibacterial activity against Escherichia coli DSM 1116 assessed as inhibition of bacterial growth incubated for overnight by serial dilution method; assay type: functional
Micrococcus luteus = test: Antibacterial activity against Micrococcus luteus DSM 1790 assessed as inhibition of bacterial growth incubated for overnight by serial dilution method; assay type: functional
[1] = test system: Chromobacterium violaceum; test: Antibacterial activity against Chromobacterium violaceum DSM 30191 assessed as inhibition of bacterial growth incubated for overnight by serial dilution method; assay type: functional
Bacillus subtilis = test: Antibacterial activity aginst Bacillus subtilis DSM 10 assessed as inhibition of bacterial growth incubated for overnight by serial dilution method; assay type: functional
Pseudomonas aeruginosa = test: Antibacterial activity against Pseudomonas aeruginosa PA 14 assessed as inhibition of bacterial growth incubated for overnight by serial dilution method; assay type: functional, organism-based
Mucor hiemalis = test: Antifungal activity against Mucor hiemalis DSM 2656 assessed as inhibition of fungal growth incubated for overnight by serial dilution method; assay type: functional
L929 = test: Cytotoxicity against mouse L929 cells assessed as inhibition of cell proliferation incubated for 5 days by MTT assay; assay type: functional, cell-based; details: L929, 120 h
How it was run: (§1)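 Colorimetric MTT tetrazolium assay, with epothilone B (1 mg/mL stock) as the positive control. IC50 was determined.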

KB 3-1 = test: Cytotoxicity against human KB 3-1 cells assessed as inhibition of cell proliferation incubated for 5 days by MTT assay; assay type: functional, cell-based; details: KB 3-1, 120 h; how it was run: as §1
Rhodotorula glutinis = test: Antifungal activity against Rhodotorula glutinis DSM 10134 assessed as inhibition of fungal growth incubated for overnight by serial dilution method; assay type: functional, organism-based
[2] = test system: Schizosaccharomyces pombe; test: Antifungal activity against Schizosaccharomyces pombe DSM 70572 assessed as inhibition of fungal growth incubated for overnight by serial dilution method; assay type: functional, organism-based
Wickerhamomyces anomalus = test: Antifungal activity against Pichia anomala DSM 6766 assessed as inhibition of fungal growth incubated for overnight by serial dilution method; assay type: functional, organism-based
SK-OV-3 = test: Cytotoxicity against human SK-OV-3 cells assessed as inhibition of cell proliferation incubated for 5 days by MTT assay; assay type: functional, cell-based; details: SK-OV-3, 120 h; how it was run: as §1
[3] = test system: Mycolicibacterium smegmatis; test: Antibacterial activity against Mycobacterium smegmatis ATCC 700084 assessed as inhibition of bacterial growth incubated for overnight by serial dilution method; assay type: functional

Compound	MIC (Staphylococcus aureus) [µg/mL]	MIC (Bacillus subtilis) [µg/mL]	MIC (Mucor hiemalis) [µg/mL]	IC50 (L929) [µM]	IC50 (KB 3-1) [µM]	further results
CN(C)[C@@H]1C(=O)C(C(N)=O)=C(O)[C@@]2(O)C(=O)C3=C(O)c4c(O)cccc4[C@@](C)(O)[C@H]3[C@H](O)[C@@H]12	0.4 (≈ 0.869 µM)	3.33 (≈ 7.23 µM)	–	–	–	MIC (Escherichia coli): 8.3 µg/mL (≈ 18 µM); MIC (Micrococcus luteus): 0.83 µg/mL (≈ 1.8 µM); MIC [1]: 1.7 µg/mL (≈ 3.69 µM)
GENTAMICIN	–	–	–	–	–	MIC (Pseudomonas aeruginosa): 0.4 µg/mL
CC(C)=CCc1c(C)c(C(=O)O)c(O)c(CC=C(C)C)c1O	66.7 (≈ 219 µM)	66.7 (≈ 219 µM)	66.7 (≈ 219 µM)	59.2	42.7	–
CC(C)=CCC/C(C)=C/Cc1c(O)cc(C)c(C=O)c1O	8.33 (≈ 28.9 µM)	4.2 (≈ 14.6 µM)	16.7 (≈ 57.8 µM)	66	62.5	MIC (Micrococcus luteus): 33.3 µg/mL (≈ 116 µM)
NYSTATIN	–	–	16.7	–	–	MIC (Rhodotorula glutinis): 4.2 µg/mL; MIC [2]: 16.7 µg/mL; MIC (Wickerhamomyces anomalus): 16.7 µg/mL
CC(C)=CCC/C(C)=C/Cc1c(O)c(Cl)c(C)c(C=O)c1O	1.04 (≈ 3.22 µM)	2.1 (≈ 6.5 µM)	33.3 (≈ 103 µM)	18	7.7	IC50 (SK-OV-3): 5.6 µM
NC[C@H]1O[C@H](O[C@H]2[C@H](O)[C@@H](O[C@H]3O[C@H](CO)[C@@H](O)[C@H](N)[C@H]3O)[C@H](N)C[C@@H]2N)[C@H](O)[C@@H](O)[C@@H]1O [KANAMYCIN]	–	–	–	–	–	MIC [3]: 1.7 µg/mL (≈ 3.51 µM)
CC(C)=CCC/C(C)=C/Cc1c(O)cc(C)c(C(=O)O)c1O	66.7 (≈ 219 µM)	66.7 (≈ 219 µM)	–	–	–	–
CC(C)=CCc1c(C)cc(O)c(CC=C(C)C)c1O	33.3 (≈ 128 µM)	33.3 (≈ 128 µM)	33.3 (≈ 128 µM)	53.8	57.7	–
C/C(=C\c1csc(C)n1)[C@@H]1C[C@@H]2O[C@]2(C)CCC[C@H](C)[C@H](O)[C@@H](C)C(=O)C(C)(C)[C@@H](O)CC(=O)O1 [PATUPILONE]	–	–	–	0.0014	6.9e-05	–
